Assay outcomes as filed in PubChem BioAssay.
A selection: hits, their analogues and other compounds. The true share with any hit is near 3.5%.
RGS4 block = inhibitors of human RGS4; P49798; HEK293 M3R/RGS4 inducible, Fluo-4 calcium flux; active compounds read high; triggered by carbachol at its EC20; B-score at 10 µM; 310,000 tested, 0.45% active;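 active = B-score, a plate-corrected calcium signal, over three deviations above library mean, with baseline fluorescence within five deviations of library mean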;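 note: RGS4 expression induced by doxycycline in cells with stable M3 receptor; B-score is computed from the integrated fluorescence ratio over baseline after carbachol; higher B-score means a larger calcium signal and so more RGS4 inhibition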
Target sequence (P49798 whole entry, looked up): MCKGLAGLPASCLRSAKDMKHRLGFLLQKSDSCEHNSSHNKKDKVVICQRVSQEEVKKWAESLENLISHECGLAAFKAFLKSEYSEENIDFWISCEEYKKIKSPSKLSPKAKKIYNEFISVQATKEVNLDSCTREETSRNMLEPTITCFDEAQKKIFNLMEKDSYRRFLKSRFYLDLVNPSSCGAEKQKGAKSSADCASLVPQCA
MrgX1 agonist = activates human MrgX1 receptor signaling. AID 588627. B-score at 10 µM. MrgX1-HEK293 cells, Fluo-4 calcium fluorescence, agonist mode; active compounds read high. 310,000 tested, 0.44% active;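 active = calcium response B-score plate-corrected fluorescence ratio at least 3 library SD, with starting fluorescence B-score inside 5 SD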
Target sequence (Q96LB2 whole entry, looked up): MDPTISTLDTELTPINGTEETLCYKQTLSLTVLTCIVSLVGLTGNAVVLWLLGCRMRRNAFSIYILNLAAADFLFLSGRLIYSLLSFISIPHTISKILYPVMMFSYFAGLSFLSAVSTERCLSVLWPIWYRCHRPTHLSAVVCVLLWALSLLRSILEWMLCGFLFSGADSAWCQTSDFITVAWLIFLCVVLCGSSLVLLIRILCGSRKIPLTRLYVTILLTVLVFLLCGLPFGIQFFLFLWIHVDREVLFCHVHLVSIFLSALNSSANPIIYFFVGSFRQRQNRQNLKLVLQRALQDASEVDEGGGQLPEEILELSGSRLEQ
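Material: MrgX1-expressing HEK293 cells / Dosing: compound as first of three additions / Incubation: overnight seeding, then 1 h dark dye loading / Signal: Fluo-4 NW calcium fluorescence / Evaluation: B-scored fluorescence response ratio / Benchmarks: positive and negative control wells on each plate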
RGS4 act = RGS4 potentiation or activation. 310,000 tested, 0.92% active. B-score at 10 µM. HEK293 M3R/inducible RGS4, carbachol calcium flux Fluo4; active compounds read low;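 active = B-score of the integrated calcium signal more than 4 SD below the library mean, with starting fluorescence not abnormally high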;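 note: negative B-score means reduced calcium response which marks RGS4 activation or potentiation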
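Assay system: Inducible-RGS4 HEK293 cells carrying M3 receptor | Schedule: Compound preincubation 20 min at room temperature before agonist | Signal: Kinetic calcium fluorescence imaging with Fluo4-AM dye, 2 µM | Read-out basis: B score from integrated fluorescence ratio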
MrgX1 antagonist = blocks BAM8-22 activation of human MrgX1 receptor; MRGX1-HEK293 calcium flux, Fluo-4, BAM8-22 antagonism; active compounds read low; 310,000 tested, 1.3% active; AID 588676; Q96LB2; B-score at 10 µM;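 active = calcium-response B-score plate-corrected more than 3 library SD below zero, starting fluorescence within 5 deviations, no agonist response on first addition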;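 note: peak minus trough fluorescence over baseline after final BAM8-22 challenge near maximal dose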
MrgX1 allo act = human MrgX1 positive allosteric modulation, primary screen | MrgX1-HEK293, Fluo-4 calcium flux, FDSS; active compounds read high | AID 588675 | B-score at 10 µM | Q96LB2 | 310,000 tested, 0.63% active;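 active = plate-corrected calcium response at least 3 library SD above typical, normal starting fluorescence, not activating the receptor alone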;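 note: compound read alongside a low EC10 to EC30 dose of BAM8-22 agonist; peak minus trough fluorescence over baseline measured at the second addition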
RGS4 activ val = RGS4 activation, validation assay; 1,100 tested, 89% active; HEK293 M3R/RGS4 inducible, carbachol calcium flux Fluo4; inhibition, % at 10 µM; shares compounds with RGS4 act; AID 602282;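 active = inhibition above 3 SD of the buffer control wells, cut at about 41% in these data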;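 note: signal is the integrated peak-minus-minimum Fluo4 fluorescence over baseline ratio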
RGS4 act ctr = counter-screen for RGS4 activators: effect in non-induced cells. 1,100 tested, 82% active. HEK293 M3R non-induced RGS4, Fluo4 calcium flux; after carbachol challenge at its EC90. AID 602283. shares compounds with RGS4 act. inhibition, % at 10 µM;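 active = inhibition exceeding 3 SD of buffer-only control wells, cut at about 26% in these data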;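 note: percent drop in integrated peak-minus-baseline over baseline Fluo4 ratio after carbachol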
RGS4 block valid = validation of RGS4 inhibitors; 1,700 tested, 65% active; shares compounds with RGS4 block; calcium response, % at 10 µM; HEK293 M3R/RGS4, carbachol calcium Fluo-4 fluorescence; carbachol added at its EC20; 0 = buffer wells, 100 = carbachol control;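 active = duplicate-averaged calcium response above the buffer-only control mean plus 5 SD of those controls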;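 note: integrated fluorescence ratio F max minus min over baseline F0; higher response in RGS4-induced cells means RGS4 inhibition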
M3R Ca ctr = checks RGS4 inhibitor effects in non-induced HEK293 M3R cells. AID 493000. carbachol calcium Fluo-4; submaximal (EC20) carbachol stimulus; buffer wells 0%, carbachol control wells 100%. 1,900 tested, 20% active. activity (percent), % at 10 µM. shares compounds with RGS4 block; call rule not given here;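 note: RGS4 induction absent so cells express M3R without RGS4; higher means more calcium signal and flags a non-specific hit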
RGS4 inh ctr2 = signal in non-induced cells without carbachol, RGS4 inhibitor counter-screen; shares compounds with RGS4 block; HEK293 M3R/RGS4 non-induced, Fluo-4 calcium, no carbachol; normalised: buffer wells 0%, carbachol wells 100%; calcium response (agonist-mode artifact), % at 10 µM; 1,900 tested, 22% active;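 active = duplicate-averaged calcium rise in uninduced cells above buffer wells' mean plus 5 SD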
Starred values were filed as active, the others as inactive; i = inactive; . = no result shown.

SMILES	RGS4 block	MrgX1 agonist	RGS4 act	MrgX1 antagonist	MrgX1 allo act	RGS4 activ val	RGS4 act ctr	others
O=C(c1ccc(Cl)cc1)C1CCCN(C2CCSCC2)C1 (stereo not given)	i	i	-7.9*	i	i	92*	55*
C=CCC1(Nc2ccccc2)CC(C)N(C)CC1C (stereo not given)	i	i	-7.7*	i	i	59*	84*
O=C1/C(=C\c2ccc([N+](=O)[O-])cc2)N2CCC1CC2	5.9*	i	i	i	i	.	.	RGS4 block valid=5.0%*;M3R Ca ctr=i;RGS4 inh ctr2=i
COc1cccc(N2C(=O)NC(=O)/C(=C/c3ccc([N+](=O)[O-])s3)C2=O)c1	10*	i	i	i	i	.	.	RGS4 block valid=20%*;M3R Ca ctr=35%*;RGS4 inh ctr2=i
C[N+](C)(C)Cc1ccccc1	i	i	-8.6*	i	i	.	.
COc1cc(/C=C/[N+](=O)[O-])ccc1O	26*	i	i	i	i	.	.	RGS4 block valid=60%*;M3R Ca ctr=74%*;RGS4 inh ctr2=i
COc1ccc(Cn2c(O)c(C=NCCN3CCOCC3)c(=O)[nH]c2=O)cc1	i	i	i	i	i	.	.
O=C(Cn1cc(C(=O)c2ccccc2F)c2ccccc21)NC1CC1	i	i	i	i	i	.	.
CCCc1nc2ccccc2c(=O)n1-c1ccc(OC)cc1	i	i	i	i	i	.	.
COc1cccc(CNC2CN3CCC2CC3)c1OC (stereo not given)	i	i	-7.7*	i	i	56*	26*
C[N+]12CCC(CC1)C(C(O)(c1cccc(Cl)c1)c1cccc(Cl)c1)C2 (stereo not given)	i	i	-9.2*	i	i	.	.
O=C1NC(=O)N(Cc2ccc(F)cc2)C(=O)/C1=C\c1ccc([N+](=O)[O-])s1	6.3*	i	i	i	i	.	.	RGS4 block valid=20%*;M3R Ca ctr=i;RGS4 inh ctr2=i
O=C(Nc1ccc(Cl)cc1)OC1CN2CCC1CC2 (stereo not given)	i	i	i	i	i	.	.
CCC[N+]12CCC(CC1)C(=C(c1ccccc1)c1ccccc1)C2	i	i	-12*	i	i	90*	64*
CN1CCC(O)(c2ccc(Cl)cc2)C(C(=O)c2ccc(Cl)cc2)C1 (stereo not given)	i	i	-9.6*	i	i	94*	66*
Cc1cc(C)cc(N2C(=O)NC(=O)/C(=C\c3cccn3-c3ccc(Cl)cc3)C2=O)c1	i	i	i	i	i	.	.
O=C1NC(=S)N(c2ccc(F)cc2)C(=O)/C1=C/c1ccccc1O	i	i	i	i	i	.	.
COC(=O)C1=C(c2ccc(S(C)(=O)=O)cc2)C[C@@H]2CC[C@H]1N2C(=O)NCCO	i	i	i	i	i	.	.
CCCc1cc(=O)oc2cc(OCC(=O)N3CCC(C(=O)O)(c4ccccc4)CC3)ccc12	i	i	i	i	i	.	.
CN(C)c1ccc(P(=S)(N(C)C)N(C)C)cc1	i	i	i	i	i	.	.
COc1ccc(CN2C(=O)NC(=O)/C(=C\c3cc(OC)c(OC)c(OC)c3)C2=O)cc1	i	i	i	i	i	.	.
COc1ccc(N2C(=O)NC(=O)/C(=C\c3ccc([N+](=O)[O-])s3)C2=O)cc1	5.2*	i	i	i	i	.	.	RGS4 block valid=22%*;M3R Ca ctr=i;RGS4 inh ctr2=i
C=CCN1C(=O)NC(=O)/C(=C/c2cc3c4c(c2)CCCN4CCC3)C1=O	i	i	i	i	i	.	.
Cc1cc(C)cc(N2C(=O)NC(=O)/C(=C\c3cccn3-c3ccccc3)C2=O)c1	9.2*	i	i	i	i	.	.	RGS4 block valid=18%*;M3R Ca ctr=i;RGS4 inh ctr2=15%*
CCc1ccc2nc(N3CCC(C(=O)N4CCC5(CC4)OCCO5)CC3)sc2c1	i	i	i	i	i	.	.
SMILES	RGS4 block	MrgX1 agonist	RGS4 act	MrgX1 antagonist	MrgX1 allo act	RGS4 activ val	RGS4 act ctr	others
C[C@H]1CCCC(=O)CCC/C=C/c2cc(O)cc(O)c2C(=O)O1	8.2*	i	i	i	i	.	.	RGS4 block valid=35%*;M3R Ca ctr=i;RGS4 inh ctr2=i
c1ccc(C(OCCN2CCNCC2)c2ccccc2)cc1	i	i	-9.5*	i	i	92*	74*
CC(C)(C)C(=O)OC[N+](C)(C)CCOC(=O)C(O)(c1ccccc1)C1CCCC1 (stereo not given)	i	i	-7.5*	i	i	.	.
O=C(N/N=C/c1c(O)n(Cc2ccc(F)cc2)c(=O)[nH]c1=O)c1ccccc1O	i	i	i	i	i	.	.	RGS4 block valid=i;M3R Ca ctr=i;RGS4 inh ctr2=i
Cc1nn(Cc2ccccc2)c(C)c1C=C1C(=O)NC(=O)NC1=O	i	i	i	i	i	.	.	RGS4 block valid=i;M3R Ca ctr=i;RGS4 inh ctr2=i
CC(Cc1ccc(O)cc1)NCC(O)c1cc(O)cc(O)c1 (stereo not given)	5.7*	i	i	i	i	.	.	RGS4 block valid=30%*;M3R Ca ctr=i;RGS4 inh ctr2=73%*
COc1ccc(N2C(=O)/C(=C/c3cccs3)C(=O)NC2=S)cc1	8.3*	i	i	i	i	.	.	RGS4 block valid=i;M3R Ca ctr=i;RGS4 inh ctr2=i
NN=C(N)N	.	i	.	i	i	.	.
Cc1ccc(N2C(=O)CC(=O)NC2=O)cc1Cl	i	i	i	i	i	.	.
CCC1(OC(=O)c2ccccc2)CC(C)N(C)CC1C (stereo not given)	i	i	i	i	i	.	.
